Assay results from article PMC8861878 (The Journal of pharmacy and pharmacology, 2020).

Columns and labels:
[1] = target: CYP2E1 (Homo sapiens, UniProt P05181); assay: Inhibition of CYP2E1; format: in vitro ADME; settings: isobavachin 1, 10, 100 μM; substrate chlorzoxazone (200 μM)
How it was run: (§1)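 Recombinant human CYPs (CYP1A2 and 3A4 at 0.05 mg/ml; CYP2C8 and 2E1 at 0.1 mg/ml) with probe substrate in Tris-HCl 50 mM pH 7.4, MgCl2 5 mM and NADPH 1 mM at 37 °C for 60 min. Run without (control) or with test compound at 1, 10 or 100 μM. Acetonitrile stop; metabolite by UHPLC-TQD-MS; activity versus control, triplicate.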

[2] = target: T1, UGT2B4 (Homo sapiens, UniProt P06133); assay: Glucuronidation of isobavachin by recombinant UGT2B4, enzyme kinetics; format: in vitro ADME; settings: formation of G1; Michaelis–Menten model
T1 sequence (P06133 24-528): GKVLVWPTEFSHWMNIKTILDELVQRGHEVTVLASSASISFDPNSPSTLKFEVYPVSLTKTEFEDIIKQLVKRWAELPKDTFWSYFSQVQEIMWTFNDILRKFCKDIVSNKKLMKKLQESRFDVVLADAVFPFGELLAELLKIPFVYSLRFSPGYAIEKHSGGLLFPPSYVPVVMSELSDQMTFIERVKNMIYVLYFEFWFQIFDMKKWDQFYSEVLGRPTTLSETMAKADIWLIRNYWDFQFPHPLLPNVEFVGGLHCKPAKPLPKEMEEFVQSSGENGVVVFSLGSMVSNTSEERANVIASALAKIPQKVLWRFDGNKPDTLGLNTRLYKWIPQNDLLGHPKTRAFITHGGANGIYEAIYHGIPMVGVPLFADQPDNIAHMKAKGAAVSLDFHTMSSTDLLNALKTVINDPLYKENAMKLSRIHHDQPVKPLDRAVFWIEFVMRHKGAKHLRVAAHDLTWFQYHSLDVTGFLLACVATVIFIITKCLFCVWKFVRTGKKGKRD

[3] = target: T2, UGT1A9 (Homo sapiens, UniProt O60656); assay: Glucuronidation of isobavachin by recombinant UGT1A9, enzyme kinetics; format: in vitro ADME; settings: formation of G1, substrate inhibition model
T2 sequence (O60656 26-530): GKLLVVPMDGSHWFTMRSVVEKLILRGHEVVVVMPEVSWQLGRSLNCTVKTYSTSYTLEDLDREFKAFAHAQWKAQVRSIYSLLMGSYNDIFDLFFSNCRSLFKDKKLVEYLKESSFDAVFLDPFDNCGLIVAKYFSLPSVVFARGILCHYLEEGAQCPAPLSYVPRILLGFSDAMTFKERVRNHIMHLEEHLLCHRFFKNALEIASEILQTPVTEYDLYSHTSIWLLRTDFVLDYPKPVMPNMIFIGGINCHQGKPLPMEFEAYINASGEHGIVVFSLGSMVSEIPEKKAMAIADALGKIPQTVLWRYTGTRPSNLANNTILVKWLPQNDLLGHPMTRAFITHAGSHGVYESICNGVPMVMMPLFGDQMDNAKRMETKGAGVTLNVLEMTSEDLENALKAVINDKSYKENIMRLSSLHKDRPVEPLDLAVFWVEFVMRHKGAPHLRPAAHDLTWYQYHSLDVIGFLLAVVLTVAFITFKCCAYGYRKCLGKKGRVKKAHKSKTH

[4] = target: T3, CYP2C8 (Homo sapiens, UniProt P10632); assay: Inhibition of CYP2C8; format: in vitro ADME; settings: isobavachin 1, 10, 100 μM; substrate paclitaxel (60 μM)
T3 sequence (P10632 1-490): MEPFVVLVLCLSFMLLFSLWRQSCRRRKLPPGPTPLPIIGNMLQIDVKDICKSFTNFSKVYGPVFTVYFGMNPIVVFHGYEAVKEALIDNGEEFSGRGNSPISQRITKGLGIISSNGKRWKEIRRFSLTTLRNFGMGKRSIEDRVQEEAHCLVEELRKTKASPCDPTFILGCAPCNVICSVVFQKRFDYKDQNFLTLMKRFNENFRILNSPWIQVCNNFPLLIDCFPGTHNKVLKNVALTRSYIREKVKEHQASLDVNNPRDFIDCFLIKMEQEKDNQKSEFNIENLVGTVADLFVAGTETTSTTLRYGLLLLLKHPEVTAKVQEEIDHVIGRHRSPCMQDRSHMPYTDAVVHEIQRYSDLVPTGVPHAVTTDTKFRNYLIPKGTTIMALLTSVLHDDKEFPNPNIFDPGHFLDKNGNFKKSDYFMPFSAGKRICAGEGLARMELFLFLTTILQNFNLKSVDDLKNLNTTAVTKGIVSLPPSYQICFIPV
How it was run: as §1

[5] = tested on: expressed UGT enzymes; assay: Reaction phenotyping with expressed UGT enzymes; format: in vitro ADME, human; settings: isobavachin at 10 μM (Figure S4B)
[6] = target: T4, UGT1A1 (Homo sapiens, UniProt P22309); assay: Inhibition of UGT1A1; format: in vitro ADME
T4 sequence (P22309 26-533): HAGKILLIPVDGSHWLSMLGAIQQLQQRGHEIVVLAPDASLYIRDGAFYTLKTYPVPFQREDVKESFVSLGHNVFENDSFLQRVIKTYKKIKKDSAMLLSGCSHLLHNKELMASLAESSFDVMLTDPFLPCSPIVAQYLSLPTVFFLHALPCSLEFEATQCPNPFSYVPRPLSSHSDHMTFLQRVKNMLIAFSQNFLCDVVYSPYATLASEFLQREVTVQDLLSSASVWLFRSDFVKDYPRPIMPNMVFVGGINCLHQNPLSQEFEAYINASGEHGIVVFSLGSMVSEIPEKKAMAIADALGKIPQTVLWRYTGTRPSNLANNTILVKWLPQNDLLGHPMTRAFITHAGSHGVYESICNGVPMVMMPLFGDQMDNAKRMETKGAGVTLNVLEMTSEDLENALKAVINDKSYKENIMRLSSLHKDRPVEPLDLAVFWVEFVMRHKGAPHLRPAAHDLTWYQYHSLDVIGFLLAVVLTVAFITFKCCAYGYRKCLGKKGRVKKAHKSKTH

Chain of CYP2E1 (P05181 whole entry): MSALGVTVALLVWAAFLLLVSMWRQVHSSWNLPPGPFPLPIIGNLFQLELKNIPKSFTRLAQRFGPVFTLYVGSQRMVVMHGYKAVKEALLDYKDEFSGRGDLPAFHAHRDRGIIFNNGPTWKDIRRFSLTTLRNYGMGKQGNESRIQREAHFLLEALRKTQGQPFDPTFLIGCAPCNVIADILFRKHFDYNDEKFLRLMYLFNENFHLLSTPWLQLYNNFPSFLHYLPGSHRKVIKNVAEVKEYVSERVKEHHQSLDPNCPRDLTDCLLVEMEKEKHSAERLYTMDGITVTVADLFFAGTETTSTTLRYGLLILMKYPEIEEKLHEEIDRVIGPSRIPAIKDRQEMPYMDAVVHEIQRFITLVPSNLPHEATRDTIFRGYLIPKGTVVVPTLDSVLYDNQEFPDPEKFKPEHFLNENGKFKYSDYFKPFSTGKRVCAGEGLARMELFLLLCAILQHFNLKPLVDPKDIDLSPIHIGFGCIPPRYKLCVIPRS

CC(C)=CCc1c(O)ccc2c1O[C@H](c1ccc(O)cc1)CC2=O [isobavachin]
inhibitory effects [1]: negligible or weak
CLint (CLmax) [2]: 30.59 ± 3.28 μl/min per mg
Vmax [2]: 81.29 ± 2.05 pmol/min per mg
Ki ([3]; substrate inhibition constant): 38.39 ± 8.88 µM
CLint (CLmax) [3]: 202.62 ± 48.80 μl/min per mg
Vmax [3]: 3167.00 ± 426.4 pmol/min per mg
inhibitory effects [4]: negligible or weak
UGT enzymes involved in glucuronidation [5]: UGT1A1, 1A6, 1A7, 1A8, 1A9 and 2B4 have an important role in glucuronidation reaction
IC50 [6]: 1.53 ± 0.39 µM
residual activities ([6]; 10 μM isobavachin): 4.58 % of the negative control
Ki ([6]; Ki, substrate estradiol, competitive model (selected, smallest AIC and SC)): 3.05 ± 0.41 µM
Inhibition type ([6]; based on the smallest AIC and SC values): competitive inhibition
α ([6]; substrate estradiol, mixed-type model): 8.01 ± 2.56
